Measurements published in ChEMBL document CHEMBL4000223, “Evaluation of substituted ebselen derivatives as potential trypanocidal agents” (Bioorg Med Chem Lett, 2017).

Assays:
Trypanosoma brucei [1] = assay: Inhibition of recombinant Trypanosoma brucei His6-tagged HK1 expressed in Escherichia coli M15(pREP) harboring pQE30 at 10 uM using glucose as substrate by spectrophotometric based glucose 6-phosphate dehydrogenase enzyme coupled assay
How it was run: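 Purified recombinant TbHK1 incubated with the compound at a single fixed screening concentration, after which enzyme activity was scored. Percent inhibition is recorded relative to uninhibited enzyme.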

Trypanosoma brucei [2] = assay: Antitrypanosomal activity against Trypanosoma brucei 427 bloodstream forms after 72 hrs by CellTiter-Blue fluorescence assay; assay type: functional; details: Trypanosoma brucei, 427, 72 h
How it was run: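 Bloodstream-form cultures were run as triplicate dose-response series to derive 50% effective concentrations. Compounds were taken to this stage only if they gave more than 50% growth inhibition in the single-concentration screen. DMSO vehicle served as the negative control, and EbS was included as a positive control in each assay.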

Trypanosoma brucei [3] = assay: Antitrypanosomal activity against Trypanosoma brucei 427 bloodstream forms at 10 uM after 72 hrs by CellTiter-Blue fluorescence assay; assay type: functional; details: Trypanosoma brucei, 427, 72 h
How it was run: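 Single-concentration growth screen of bloodstream-form cultures, run in triplicate. Percent inhibition was calculated against growth of parasites given DMSO vehicle on the same plate, which served as the negative control. EbS at the same concentration was included in each assay as a positive control.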

[4] = Inhibition of recombinant Trypanosoma brucei His6-tagged HK1 expressed in Escherichia coli M15(pREP) harboring pQE30 using glucose as substrate by spectrophotometric based glucose 6-phosphate dehydrogenase enzyme coupled assay
[5] = Inhibition of recombinant Trypanosoma brucei His6-tagged HK1 expressed in Escherichia coli M15(pREP) harboring pQE30 using glucose as substrate after 2 hrs by spectrophotometric based glucose 6-phosphate dehydrogenase enzyme coupled assay
Trypanosoma brucei [6] = assay: Antitrypanosomal activity against Trypanosoma brucei bloodstream forms after 72 hrs by CellTiter-Blue fluorescence assay; assay type: functional
How it was run: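 Bloodstream-form T. brucei cultures assayed in triplicate, with DMSO vehicle as negative control and a reference ebselen analogue as positive control on each plate. Growth inhibition is calculated against the DMSO controls of the same plate. Compounds giving over 50% inhibition in the single-concentration screen went on to triplicate dose-response curves to derive 50% effective concentrations.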

[7] = Inhibition of recombinant Trypanosoma brucei HK1 expressed in Escherichia coli or yeast using glucose as substrate by spectrophotometric based glucose 6-phosphate dehydrogenase enzyme coupled assay

Work on `CC(C)C[C@@H](NC(=O)[C@@H](CCCCN)NC(=O)[C@@H](C)NC(=O)CNC(=O)CNC(=O)c1cccc(-n2sc3ccccc3c2=O)c1)C(=O)O` yielded an inhibition (Trypanosoma brucei [1]) of 0%, an EC50 (Trypanosoma brucei [2]) of over 10 µM and an inhibition at 10 µM (Trypanosoma brucei [3]) of 0%. The IC50 [4] was over 10 µM.
Compound `COC(=O)Cn1sc2ccccc2c1=O` has an inhibition (Trypanosoma brucei [1]) of 12.8%, an EC50 (Trypanosoma brucei [2]) of 0.28 µM and an inhibition at 10 µM (Trypanosoma brucei [3]) of 98.3%. The IC50 [4] was over 10 µM.
`O=C(O)c1ccc(-n2[se]c3ccccc3c2=O)cc1` gave an inhibition (Trypanosoma brucei [1]) of 17.2%, an EC50 (Trypanosoma brucei [2]) of over 10 µM and an inhibition at 10 µM (Trypanosoma brucei [3]) of 12%. The IC50 [4] was over 10 µM.
With `COC(=O)c1ccc(-n2[se]c3ccccc3c2=O)cc1` the inhibition (Trypanosoma brucei [1]) was 79%, the EC50 (Trypanosoma brucei [2]) was 13 µM and the inhibition at 10 µM (Trypanosoma brucei [3]) was 38.6%. The IC50 [4] was 3.16 µM.
In the case of `CC(C)C[C@@H](NC(=O)[C@@H](CCCCN)NC(=O)[C@@H](C)NC(=O)CNC(=O)CNC(=O)Cn1sc2ccccc2c1=O)C(=O)O`, the inhibition (Trypanosoma brucei [1]) is reported as 3.7%, the EC50 (Trypanosoma brucei [2]) is reported as over 10 µM and the inhibition at 10 µM (Trypanosoma brucei [3]) is reported as 28%. The IC50 [4] was over 10 µM.
With `O=c1c2ccccc2[se]n1-c1ccccc1` [EBSELEN] the IC50 [5] was 0.05 µM and the EC50 (Trypanosoma brucei [6]) was 2.9 µM.
Work on `COC(=O)c1cccc2c(=O)n(-c3ccccc3)[se]c12` yielded an inhibition (Trypanosoma brucei [1]) of 2.7%, an EC50 (Trypanosoma brucei [2]) of 10 µM and an inhibition at 10 µM (Trypanosoma brucei [3]) of 55.6%. It also gave an IC50 [4] of over 10 µM.
Work on `COC(=O)c1cccc(-n2[se]c3ccccc3c2=O)c1` yielded an inhibition (Trypanosoma brucei [1]) of 0%, an EC50 (Trypanosoma brucei [2]) of over 10 µM and an inhibition at 10 µM (Trypanosoma brucei [3]) of 18%. For the same compound, the IC50 [4] was over 10 µM.
In the case of `CC(C)C[C@H](NC(=O)[C@H](CCCCN)NC(=O)[C@H](C)NC(=O)CCOCCOCCNC(=O)c1ccc(-n2[se]c3ccccc3c2=O)cc1)C(=O)O`, the inhibition (Trypanosoma brucei [1]) is reported as 0%, the EC50 (Trypanosoma brucei [2]) is reported as over 10 µM and the inhibition at 10 µM (Trypanosoma brucei [3]) is reported as 25%. It also gave an IC50 [4] of over 10 µM.
Compound `O=C(O)Cn1sc2ccccc2c1=O` has an inhibition (Trypanosoma brucei [1]) of 0.87%, an EC50 (Trypanosoma brucei [2]) of 7.2 µM and an inhibition at 10 µM (Trypanosoma brucei [3]) of 77.6%. The IC50 [4] was over 10 µM.
With `CC(C)C[C@@H](NC(=O)[C@@H](CCCCN)NC(=O)[C@@H](C)NC(=O)CNC(=O)CNC(=O)c1cccc2c(=O)n(-c3ccccc3)[se]c12)C(=O)O` the inhibition (Trypanosoma brucei [1]) was 0%, the EC50 (Trypanosoma brucei [2]) was over 10 µM and the inhibition at 10 µM (Trypanosoma brucei [3]) was 0%. It also gave an IC50 [4] of over 10 µM.
Compound `CC(C)C[C@@H](NC(=O)[C@@H](CCCCN)NC(=O)[C@@H](C)NC(=O)CNC(=O)CNC(=O)c1cccc(-n2[se]c3ccccc3c2=O)c1)C(=O)O` has an inhibition (Trypanosoma brucei [1]) of 0%, an EC50 (Trypanosoma brucei [2]) of over 10 µM and an inhibition at 10 µM (Trypanosoma brucei [3]) of 28.4%. The IC50 [4] was over 10 µM.
Work on `CC(C)C[C@@H](NC(=O)[C@@H](CCCCN)NC(=O)[C@@H](C)NC(=O)CNC(=O)CNC(=O)c1cccc2c(=O)n(-c3ccccc3)sc12)C(=O)O` yielded an inhibition (Trypanosoma brucei [1]) of 0%, an EC50 (Trypanosoma brucei [2]) of over 10 µM and an inhibition at 10 µM (Trypanosoma brucei [3]) of 0%. The IC50 [4] was over 10 µM.
Work on `O=C(O)Cn1[se]c2ccccc2c1=O` yielded an inhibition (Trypanosoma brucei [1]) of 0%, an EC50 (Trypanosoma brucei [2]) of over 10 µM and an inhibition at 10 µM (Trypanosoma brucei [3]) of 0%. It also gave an IC50 [4] of over 10 µM.
For `O=C(O)c1cccc(-n2sc3ccccc3c2=O)c1`, the inhibition (Trypanosoma brucei [1]) was 0%, the EC50 (Trypanosoma brucei [2]) was over 10 µM and the inhibition at 10 µM (Trypanosoma brucei [3]) was 15.8%. For the same compound, the IC50 [4] was over 10 µM.
`O=c1c2ccccc2sn1-c1ccccc1` gave an IC50 [5] of 2 µM and an EC50 (Trypanosoma brucei [6]) of 0.03 µM.
`O=C(O)c1nn(Cc2ccc(Cl)cc2Cl)c2ccccc12` [LONIDAMINE] gave an IC50 [7] of 850 µM.
`CC(C)C[C@@H](NC(=O)[C@@H](CCCCN)NC(=O)[C@@H](C)NC(=O)CNC(=O)CNC(=O)Cn1[se]c2ccccc2c1=O)C(=O)O` gave an inhibition (Trypanosoma brucei [1]) of 1.7%, an EC50 (Trypanosoma brucei [2]) of over 10 µM and an inhibition at 10 µM (Trypanosoma brucei [3]) of 34.4%. It also gave an IC50 [4] of over 10 µM.
`O=C(O)c1ccc(-n2sc3ccccc3c2=O)cc1` gave an inhibition (Trypanosoma brucei [1]) of 0%, an EC50 (Trypanosoma brucei [2]) of over 10 µM and an inhibition at 10 µM (Trypanosoma brucei [3]) of 0%. For the same compound, the IC50 [4] was over 10 µM.
Work on `CC(C)C[C@@H](NC(=O)[C@@H](CCCCN)NC(=O)[C@@H](C)NC(=O)CNC(=O)CNC(=O)c1ccc(-n2sc3ccccc3c2=O)cc1)C(=O)O` yielded an inhibition (Trypanosoma brucei [1]) of 10.4%, an EC50 (Trypanosoma brucei [2]) of over 10 µM and an inhibition at 10 µM (Trypanosoma brucei [3]) of 26.4%. The IC50 [4] was over 10 µM.
With `O=C(O)c1cccc(-n2[se]c3ccccc3c2=O)c1` the inhibition (Trypanosoma brucei [1]) was 18.5%, the EC50 (Trypanosoma brucei [2]) was over 10 µM and the inhibition at 10 µM (Trypanosoma brucei [3]) was 0%. It also gave an IC50 [4] of over 10 µM.
Compound `O=C(O)c1cccc2c(=O)n(-c3ccccc3)sc12` has an inhibition (Trypanosoma brucei [1]) of 0%, an EC50 (Trypanosoma brucei [2]) of over 10 µM and an inhibition at 10 µM (Trypanosoma brucei [3]) of 10.9%. For the same compound, the IC50 [4] was over 10 µM.
Work on `CC(C)C[C@@H](NC(=O)[C@@H](CCCCN)NC(=O)[C@@H](C)NC(=O)CNC(=O)CNC(=O)c1ccc(-n2[se]c3ccccc3c2=O)cc1)C(=O)O` yielded an inhibition (Trypanosoma brucei [1]) of 0%, an EC50 (Trypanosoma brucei [2]) of over 10 µM and an inhibition at 10 µM (Trypanosoma brucei [3]) of 44.1%. It also gave an IC50 [4] of over 10 µM.
With `COC(=O)c1cccc(-n2sc3ccccc3c2=O)c1` the inhibition (Trypanosoma brucei [1]) was 1.7%, the EC50 (Trypanosoma brucei [2]) was over 10 µM and the inhibition at 10 µM (Trypanosoma brucei [3]) was 8.8%. For the same compound, the IC50 [4] was over 10 µM.
Compound `COC(=O)c1ccc(-n2sc3ccccc3c2=O)cc1` has an inhibition (Trypanosoma brucei [1]) of 22.8%, an EC50 (Trypanosoma brucei [2]) of 3.8 µM and an inhibition at 10 µM (Trypanosoma brucei [3]) of 66.5%. The IC50 [4] was over 10 µM.
With `CC(C)C[C@H](NC(=O)[C@H](CCCCN)NC(=O)[C@H](C)NC(=O)CCOCCOCCNC(=O)c1ccc(-n2sc3ccccc3c2=O)cc1)C(=O)O` the inhibition (Trypanosoma brucei [1]) was 0%, the EC50 (Trypanosoma brucei [2]) was over 10 µM and the inhibition at 10 µM (Trypanosoma brucei [3]) was 35.4%. For the same compound, the IC50 [4] was over 10 µM.
`COC(=O)c1cccc2c(=O)n(-c3ccccc3)sc12` gave an inhibition (Trypanosoma brucei [1]) of 18%, an EC50 (Trypanosoma brucei [2]) of 10 µM and an inhibition at 10 µM (Trypanosoma brucei [3]) of 52.5%. For the same compound, the IC50 [4] was over 10 µM.
Compound `COC(=O)Cn1[se]c2ccccc2c1=O` has an inhibition (Trypanosoma brucei [1]) of 0%, an EC50 (Trypanosoma brucei [2]) of over 10 µM and an inhibition at 10 µM (Trypanosoma brucei [3]) of 0%. The IC50 [4] was over 10 µM.
With `O=C(O)c1cccc2c(=O)n(-c3ccccc3)[se]c12` the inhibition (Trypanosoma brucei [1]) was 0%, the EC50 (Trypanosoma brucei [2]) was over 10 µM and the inhibition at 10 µM (Trypanosoma brucei [3]) was 0%. The IC50 [4] was over 10 µM.
